Laboratory results published in ChEMBL document CHEMBL4342502, “Synthesis and Antichlamydial Activity of Molecules Based on Dysregulators of Cylindrical Proteases” (J Med Chem, 2020).
Activity calls are given as the source filed them. No cut-off for these calls is given here.

How the values were obtained:
[1] = Hepatic intrinsic clearance in human liver microsomes at 1 ug/ml measured per kg body weight up to 60 mins by LC-MS/MS analysis; format: ADME, Microsome; conditions: 1 h
Chlamydia trachomatis [2] = assay: Anti-chlamydial activity against Chlamydia trachomatis Serovar LGV-L2 infected in Hep2 cells assessed as inhibition of chlamydial inclusion at 50 ug/ml treated at 8 hrs post infection and measured at 24 hrs post-infection by immunofluorescence assay; format: functional, organism-based
Summary of the method: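 HEp-2 cells infected with C. trachomatis serovar L2. Compounds at 50 μg/mL added 8 hpi; inclusion number and size assessed by immunofluorescence at 24 hpi against untreated cells. Cell morphology and viability checked by phase-contrast microscopy.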

[3] = Toxicity in Drosophila melanogaster assessed as survival rate at 0.25 to 1 mM; conditions: 1000 µM
Summary of the method: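 Drosophila SMART assay using third-instar larvae (72 ± 4 h) from ST and HB crosses. Larvae exposed in hydrated instant mashed-potato medium at 0.25, 0.5 and 1.0 mM final. Vehicle control: water with 1% Tween-80 and 3% ethanol. Survival of treated groups compared statistically with the vehicle control.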

[4] = Half life in human liver microsomes at 1 ug/ml measured up to 60 mins by LC-MS/MS analysis; format: ADME, Microsome; conditions: microsomes, 1 h
Summary of the method: (§1)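 Human liver microsomes (1.0 mg/mL protein) in 100 mM phosphate pH 7.4 with 10 mM MgCl2 and 2 mM NADPH, preincubated 10 min at 37 °C. Reaction started with compound at 1 μg/mL. Sampled at 0, 5, 15, 20, 30, 45 and 60 min and quenched in methanol with internal standard. Controls: no NADPH (negative), testosterone (positive). Analysed by LC-MS/MS, triplicate.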

[5] = Stability of compound in mouse pre-heated plasma at 50 uM incubated up to 120 mins by HPLC-ESI/MS analysis; format: ADME, cell-free; conditions: 2 h
Summary of the method: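 Compounds from 2.5 mM DMSO stocks incubated at 50 μM final in mouse plasma diluted to 80% with PBS, preheated, 37 °C, shaking. Sampled at 0, 15, 30, 60, 90 and 120 min and quenched with cold acetonitrile. Centrifuged; supernatant analysed by HPLC-ESI-MS. Peak area reported relative to time zero. Enalapril positive control; triplicate.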

Escherichia coli [6] = assay: Antibacterial activity against Escherichia coli ATCC 25922 assessed as bacterial growth inhibition at 32 ug/ml measured after 16 hrs by broth microdilution method; format: functional, organism-based
Escherichia coli [7] = assay: Antibacterial activity against Escherichia coli K12 assessed as bacterial growth inhibition at 32 ug/ml measured after 16 hrs by broth microdilution method; format: functional, organism-based; conditions: K-12
Summary of the method: (§2)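 Broth microdilution in Mueller Hinton broth, triplicate. Direct colony suspension at 1.5 x 10^8 CFU/mL diluted to ~10^5 CFU/mL. Serial dilutions made from DMSO stocks at 1 mg/mL; vancomycin positive control, blank medium negative control. Incubated 16 h at optimum temperature. MIC is the lowest concentration without visible growth at 600 nm; mean of triplicate determinations.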

[8] = Mutagenicity in Drosophila melanogaster somatic cells assessed as frequency of clone formation in HB crosses at 0.25 to 1 mM by SMART assay; format: ADME; conditions: 1000 µM
Summary of the method: (§3)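 Drosophila SMART wing-spot assay, ST and HB crosses. Third-instar larvae (72 ± 4 h) placed on hydrated instant mashed potato medium containing compound at 0.25, 0.5 or 1.0 mM final. Negative control: water with 1% Tween-80 and 3% ethanol. Statistics by Frei and Würgler two-sided U test, P≤0.05.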

[9] = Intrinsic clearance in human liver microsomes at 1 ug/ml measured per mg protein up to 60 mins by LC-MS/MS analysis; format: ADME, Microsome; conditions: microsomes, 1 h; summary of the method: as §1
Acinetobacter baumannii = assay: Antibacterial activity against Acinetobacter baumannii ATCC 19606 assessed as bacterial growth inhibition at 32 ug/ml measured after 16 hrs by broth microdilution method; format: functional, organism-based; conditions: ATCC 19606 = CIP 70.34 = JCM 6841
[10] = Stability of the compound in simulated gastric fluid at 50 uM and pH 1.2 at 37 degree C measured up to 120 mins by HPLC-ESI/MS analysis; conditions: simulated gi fluid, pH 1.2, 2 h
[11] = Stability of compound in human liver microsomes at 1 ug/ml measured up to 60 mins in absence of NADPH by LC-MS/MS analysis; format: ADME, Microsome; conditions: 1 h; summary of the method: as §1
Cryptococcus neoformans = assay: Antifungal activity against Cryptococcus neoformans var. grubii H99 ATCC […] as fungal growth inhibition at 32 ug/ml measured after 16 hrs by broth microdilution method; format: functional, organism-based; conditions: var. grubii H99 ATCC 208821
Staphylococcus aureus [12] = assay: Antibacterial activity against Staphylococcus aureus JE2 assessed as bacterial growth inhibition at 32 ug/ml measured after 16 hrs by broth microdilution method; format: functional, organism-based; summary of the method: as §2
Candida albicans = assay: Antifungal activity against Candida albicans ATCC 90028 assessed as fungal growth inhibition at 32 ug/ml measured after 16 hrs by broth microdilution method; format: functional, organism-based
Pseudomonas aeruginosa = assay: Antibacterial activity against Pseudomonas aeruginosa ATCC 27853 assessed as bacterial growth inhibition at 32 ug/ml measured after 16 hrs by broth microdilution method; format: functional, organism-based
Staphylococcus aureus [13] = assay: Antibacterial activity against methicillin-resistant Staphylococcus aureus ATCC 43300 assessed as bacterial growth inhibition at 32 ug/ml measured after 16 hrs by broth microdilution method; format: functional, organism-based
[14] = Mutagenicity in Drosophila melanogaster somatic cells assessed as frequency of clone formation in ST crosses at 0.25 to 1 mM by SMART assay; format: ADME; conditions: 1000 µM; summary of the method: as §3
Klebsiella pneumoniae = assay: Antibacterial activity against Klebsiella pneumoniae ATCC 700603 assessed as bacterial growth inhibition at 32 ug/ml measured after 16 hrs by broth microdilution method; format: functional, organism-based
HaCaT = assay: Cytotoxicity against immortal human HaCaT cells assessed as reduction in cell viability at 50 ug/ml after 24 hrs by CCK-8 assay; format: cell-based
Summary of the method: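 HeLa 229 and HaCaT cells in DMEM with 10% FBS and 1% penicillin/streptomycin, 37 °C, 5% CO2, seeded at 5000 cells/well. Next day treated with 50 μg/mL in triplicate, with matching DMSO controls. After 24 h, CCK-8 added for 2 h; corrected absorbance read at 450 nm.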

Chlamydia trachomatis [15] = assay: Anti-chlamydial activity against Chlamydia trachomatis Serovar LGV-L2 infected in Hep2 cells assessed as reduction in chlamydial infectivity by measuring decrease in inclusion forming units at 50 ug/ml treated at 8 hrs post-infection and 24 hrs later re-infecting fresh Hep2 cells monolayer with infected cells and measured at 24 hrs post re-infection by immunofluorescence staining based microscopy analysis; format: functional, organism-based
Summary of the method: (§4)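 HEp-2 cells in DMEM with 10% FBS, infected with C. trachomatis L2 at MOI 1. Compounds added 8 hpi in triplicate; DMSO stocks at 50 mg/mL. At 24 hpi lysates collected in sucrose storage medium, frozen at −80 °C, and used to infect fresh HEp-2 monolayers in 10-fold dilutions. After 24 h, stained with goat anti-MOMP and Alexa488 secondary. Inclusions counted in 15 fields at 20x; IFU = mean count per field corrected for dilution.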

[16] = Drug metabolism in human liver microsomes assessed as amount of drug modified at 1 ug/ml […] in presence of NADPH by LC-MS/MS analysis; format: ADME, Microsome; conditions: read-out: Drug metabolism
HeLa 229 = assay: Cytotoxicity against human HeLa 229 cells assessed as cell viability at 50 ug/ml after 24 hrs by CCK-8 assay relative to control; format: cell-based; conditions: hela 229, 24 h
Summary of the method: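 HeLa 229 cells kept in DMEM with 10% FBS and 1% penicillin/streptomycin at 37 °C, 5% CO2. Seeded at 5000 cells/well and dosed next day at 50 μg/mL in triplicate for 24 h, against DMSO-matched controls. CCK-8 reagent added for 2 h, then corrected absorbance read at 450 nm.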

[17] = (§5) Activation of recombinant mouse C-terminal 6xHis-tagged ClpP expressed in Escherichia coli assessed as induction of casein degradation at 0.1 to 1 uM using FITC-labelled casein as substrate pretreated with enzyme for 30 mins followed by substrate addition and measured every 3 mins for 3 hrs in absence of AAA+ chaperone by fluorescence based tecan-plate reader assay
Summary of the method: (§6)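 Recombinant C-terminal His6-tagged ClpP, expressed in a clpAPX-null E. coli strain and purified (mammalian ClpP without mitochondrial signal, codon-optimized). ClpP at 1 or 0.1 μM (E. coli), 1 μM (human, mouse) or 6 μM (chlamydial ClpP1 and ClpP2) preincubated with compound or DMSO, 30 min, 32 °C, in HEPES pH 7.6/KCl/MgCl2/DTT/glycerol buffer. 20 μM FITC-casein then added. Fluorescence (ex 490/em 525 nm) read every 3 min for 3 h. At least three runs on at least two protein preparations.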

Chlamydia trachomatis [18] = assay: as §5, with “Chlamydia trachomatis Serovar LGV-L2” for “mouse”, “6xhis-tagged ClpP1/ClpP2 dimer” for “6xHis-tagged ClpP”; summary of the method: as §6
Chlamydia trachomatis [19] = assay: as §5, with “Chlamydia trachomatis Serovar LGV-L2” for “mouse”, “6xhis-tagged ClpP1” for “6xHis-tagged ClpP”, “absence” for “absence of AAA+”; summary of the method: as §6
Chlamydia trachomatis [20] = assay: as §5, with “Chlamydia trachomatis Serovar LGV-L2” for “mouse”, “6xhis-tagged ClpP2” for “6xHis-tagged ClpP”; summary of the method: as §6
[21] = molecular target: ATP-dependent Clp protease proteolytic subunit (Escherichia coli (strain K12)) (UniProt P0A6G7); assay: as §5, with “recombinant” for “recombinant mouse C-terminal 6xHis-tagged ClpP expressed in”, “coli ClpP” for “coli”; summary of the method: as §6
[22] = as §5, with “human” for “mouse”; summary of the method: as §6
Chlamydia trachomatis [23] = assay: (§7) Anti-Chlamydial activity against Chlamydia trachomatis Serovar LGV-L2 infected in Hep2 cells assessed as reduction in size and number of chlamydial inclusion at 50 ug/ml treated at 8 hrs post-infection and 24 hrs later re-infecting fresh Hep2 cells monolayer with infected cells and measured at 24 hrs post re-infection by immunofluorescence staining based microscopy analysis; format: functional, organism-based; summary of the method: as §4
Neisseria meningitidis = assay: Antimicrobial activity against Neisseria meningitidis MC58 assessed as bacterial growth inhibition measured after 18 to 20 hrs; format: functional
Haemophilus influenzae = assay: Antimicrobial activity against Haemophilus influenzae H2192 assessed as bacterial growth inhibition measured after 18 to 20 hrs; format: functional
Chlamydia trachomatis [24] = assay: as §7, with “4” for “50”; format: functional, organism-based; summary of the method: as §4

ATP-dependent Clp protease proteolytic subunit (Escherichia coli (strain K12)), sequence (P0A6G7 whole entry): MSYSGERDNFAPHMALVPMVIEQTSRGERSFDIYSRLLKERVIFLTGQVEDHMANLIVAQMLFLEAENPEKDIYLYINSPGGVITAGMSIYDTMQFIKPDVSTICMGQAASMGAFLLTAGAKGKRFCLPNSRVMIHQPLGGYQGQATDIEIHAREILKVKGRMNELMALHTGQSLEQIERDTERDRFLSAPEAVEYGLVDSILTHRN

SMILES | inhibition (Chlamydia trachomatis [2]) | inhibition (Escherichia coli [6]) | inhibition (Escherichia coli [7]) | inhibition (Acinetobacter baumannii) | inhibition (Cryptococcus neoformans) | inhibition (Staphylococcus aureus [12]) | inhibition (Candida albicans) | inhibition (Pseudomonas aeruginosa) | inhibition (Staphylococcus aureus [13]) | inhibition (Klebsiella pneumoniae) | inhibition (Chlamydia trachomatis [15]) | other results
CC(C)(C(=O)NCCOc1ccccc1)S(=O)(=O)c1ccc(C(F)(F)F)cc1 | Active | inactive | inactive | inactive | inactive | inactive | inactive | inactive | inactive | inactive | Active | CLH [1]: 1840 mL/min/kg; Activity [3]: Non-Toxic; t1/2 [4]: 2.98 min; Stability [5]: Stable; Activity [8]: Non-Toxic; microsomal intrinsic clearance [9]: 233.77 µL/min; Stability [10]: Stable; Stability [11]: Stable; Activity [14]: Non-Toxic; Activity (HaCaT): Non-Toxic; metabolised at 10 min, 1 ug/ml [16]: 90%; Activity (HeLa 229): < 65%
CC(C)(C(=O)NCCCc1ccccc1)S(=O)(=O)c1ccccc1 | inactive | inactive | inactive | inactive | inactive | inactive | inactive | inactive | inactive | inactive |  | Activity [17]: Not Active; Activity (Chlamydia trachomatis [18]): Active; Activity (Chlamydia trachomatis [19]): Active; Activity (Chlamydia trachomatis [20]): Active; Activity [21]: inactive; Activity [22]: Not Active
CC(C)(C(=O)NCCCc1ccccc1)S(=O)(=O)c1ccc(C(F)(F)F)cn1 |  |  |  |  |  |  |  |  |  |  | Active | inhibition (Chlamydia trachomatis [23]): Active; Activity (Neisseria meningitidis): 16 µg/mL; Activity (Haemophilus influenzae): 8 µg/mL
CC[C@H]1OC(=O)[C@H](C)[C@@H](O[C@H]2C[C@@](C)(OC)[C@@H](O)[C@H](C)O2)[C@H](C)[C@@H](O[C@@H]2O[C@H](C)C[C@H](N(C)C)[C@H]2O)[C@](C)(O)C[C@@H](C)CN(C)[C@H](C)[C@@H](O)[C@]1(C)O |  |  |  |  |  |  |  |  |  |  |  | inhibition (Chlamydia trachomatis [24]): Active
